“Also recorded” adds a separate entry of the source.
Assays:
[1] = system: S. aureus (ATCC 25923 and MRSA SA 452); assay: Checkerboard assay, both strains; format: cell-based; settings: for Conversion of resistance to sensitivity by surfactin: addition of at least 64 μg/mL of surfactin, ATCC 25923 and MRSA; for Interaction with surfactin (in words): S. aureus (ATCC 25923 and MRSA)
ATCC 25923 [2] = settings: for Fold Change: MIC of antibiotic, alone vs with surfactin; for FICI: antibiotic + surfactin
SA 452 [3] = settings: for Fold Change: MIC of antibiotic, alone vs with surfactin; for FICI: antibiotic + surfactin
ATCC 25923 [4] = assay: Mutant prevention concentration, ATCC 25923; format: cell-based, S. aureus
Summary of the method: (§1)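 Strains were grown 24 h in MH broth, centrifuged at 4000×g for 10 min and resuspended to 1×1010 CFU/mL. […] MPC was the lowest concentration preventing colonies. MPC/MIC ratio defined the mutant selection window.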

SA 452 [5] = assay: Mutant prevention concentration, SA 452; format: cell-based, S. aureus
[6] = system: S. aureus (ATCC 25923 and MRSA SA 452); assay: Mutant prevention / resistance selection, both strains; format: cell-based; settings: combination of oxacillin and surfactin
Summary of the method: as §1

Row | SMILES | Conversion of resistance to sensitivity by surfactin [1] | Interaction with surfactin (in words) [1] | Fold Change (ATCC 25923 [2]) | Interaction with surfactin (in words) (ATCC 25923 [2]) | Fold Change (SA 452 [3]) | FICI (SA 452 [3]) | Interaction with surfactin (in words) (SA 452 [3]) | MIC/MPC (text: MPC/MIC ratio) (ATCC 25923 [4]; oxacillin alone) | MIC (ATCC 25923 [4]; oxacillin alone, unit not in table) | Decrease of MPC/MIC value (ATCC 25923 [4]; with 64 μg/mL of surfactin vs oxacillin alone) [fold] | MIC/MPC (SA 452 [5]; oxacillin alone, SA 452) | MIC (SA 452 [5]; oxacillin alone, SA 452, unit not in table) | Decrease of MPC/MIC value (SA 452 [5]; with surfactin vs oxacillin alone, MRSA) [fold] | FICI (ATCC 25923 [2]) | Mutant selection window (MSW), in words [6]
1 | CC1(C)S[C@@H]2[C@H](NC(=O)[C@H](N)c3ccccc3)C(=O)N2[C@H]1C(=O)O [Ampicillin] | converted them to sensitivity | synergies; also recorded: synergistic effects | 8 | synergistic effects | 128 | 0.133 | significantly synergistic effects | – | – | – | – | – | – | – | –
2 | O=C(O)c1cn(C2CC2)c2cc(N3CCNCC3)c(F)cc2c1=O [Ciprofloxacin] | – | – | – | – | – | 2 | – | – | – | – | – | – | – | – | –
3 | CC[C@H]1OC(=O)[C@H](C)[C@@H](O[C@H]2C[C@@](C)(OC)[C@@H](O)[C@H](C)O2)[C@H](C)[C@@H](O[C@@H]2O[C@H](C)C[C@H](N(C)C)[C@H]2O)[C@](C)(O)C[C@@H](C)C(=O)[C@H](C)[C@@H](O)[C@]1(C)O [Erythromycin] | – | – | – | – | – | 2 | – | – | – | – | – | – | – | – | –
4 | CNC(C)C1CCC(N)C(OC2C(N)CC(N)C(OC3OCC(C)(O)C(NC)C3O)C2O)O1 (stereo not drawn) [Gentamicin] | – | – | – | – | – | 0.25 | significantly synergistic effects | – | – | – | – | – | – | – | –
5 | Cc1onc(-c2ccccc2)c1C(=O)N[C@@H]1C(=O)N2[C@@H]1SC(C)(C)[C@@H]2C(=O)O [Oxacillin] | converted them to sensitivity | synergies; also recorded: synergistic effects | 8 | synergistic effects | – | 0.156 | significantly synergistic effects | 32 | 0.5 | 8 | >32 | 8 | ≥ 2 | 0.25 | narrowed the MSW for oxacillin against MRSA
6 | CN(C)[C@@H]1C(O)=C(C(N)=O)C(=O)[C@@]2(O)C(O)=C3C(=O)c4c(O)cccc4[C@@](C)(O)[C@H]3C[C@@H]12 [Tetracycline] | converted them to sensitivity | synergies; also recorded: synergistic effects | 16 | synergistic effects | 128 | 0.133 | significantly synergistic effects | – | – | – | – | – | – | 0.188 | –
